Source: ChEMBL document CHEMBL4339251, “Prenylated Bibenzyls from the Chinese Liverwort Radula constricta and Their Mitochondria-Derived Paraptotic Cytotoxic Activities” (J Nat Prod, 2019)
Counter-ions that a name gives are not always drawn. Calls of active or inactive are those of the source. No cut-off for these calls is given here.

Legend:
Type in all cases: functional, cell-based
HepG2 = assay: Cytotoxicity in human HepG2 cells assessed as reduction in cell viability incubated for 48 hrs by MTT assay; details: HepG2, 48 h
In short: (§1)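 MTT viability. Cells were seeded in 96-well plates overnight and exposed to a range of concentrations. MTT (5 mg/mL) was added for 4 h, formazan was dissolved in DMSO and absorbance read at 570 nm. Three independent experiments.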

A549 [1] = assay: Cytotoxicity in human A549 cells assessed as reduction in cell viability incubated for 48 hrs by MTT assay; details: A549, 48 h
In short: as §1, with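 “viability. U251 and NCI-H1299 were grown in DMEM, the other lines in RPMI 1640, each with 10% FBS, penicillin and streptomycin, at 37 °C in 5% CO2.” for “viability.”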

NCI-H1299 = assay: Cytotoxicity in human NCI-H1299 cells assessed as reduction in cell viability incubated for 48 hrs by MTT assay; details: NCI-H1299, 48 h
In short: as §1, with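 “viability. U251 and NCI-H1299 were grown in DMEM, the other lines in RPMI 1640, each with 10% FBS, penicillin and streptomycin, at 37 °C in 5% CO2.” for “viability.”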

SMMC-7721 = assay: Cytotoxicity in human SMMC7721 cells assessed as reduction in cell viability incubated for 48 hrs by MTT assay; details: SMMC-7721, 48 h
In short: as §1, with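 “viability. U251 and NCI-H1299 were grown in DMEM, the other lines in RPMI 1640, each with 10% FBS, penicillin and streptomycin, at 37 °C in 5% CO2.” for “viability.”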

MCF7 = assay: Cytotoxicity in human MCF7 cells assessed as reduction in cell viability incubated for 48 hrs by MTT assay; details: MCF7, 48 h
In short: as §1, with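 “viability. U251 and NCI-H1299 were grown in DMEM, the other lines in RPMI 1640, each with 10% FBS, penicillin and streptomycin, at 37 °C in 5% CO2.” for “viability.”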

U-251 = assay: Cytotoxicity in human U251 cells assessed as reduction in cell viability incubated for 48 hrs by MTT assay; details: U-251, 48 h
In short: as §1, with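 “viability. U251 and NCI-H1299 were grown in DMEM, the other lines in RPMI 1640, each with 10% FBS, penicillin and streptomycin, at 37 °C in 5% CO2.” for “viability.”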

SW-620 = assay: Cytotoxicity in human SW620 cells assessed as reduction in cell viability incubated for 48 hrs by MTT assay; details: SW-620, 48 h
In short: as §1, with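 “viability. U251 and NCI-H1299 were grown in DMEM, the other lines in RPMI 1640, each with 10% FBS, penicillin and streptomycin, at 37 °C in 5% CO2.” for “viability.”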

HT-29 = assay: Cytotoxicity in human HT-29 cells assessed as reduction in cell viability incubated for 48 hrs by MTT assay; details: HT-29, 48 h
In short: as §1, with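 “viability. U251 and NCI-H1299 were grown in DMEM, the other lines in RPMI 1640, each with 10% FBS, penicillin and streptomycin, at 37 °C in 5% CO2.” for “viability.”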

KB = assay: Cytotoxicity in human KB cells assessed as reduction in cell viability incubated for 48 hrs by MTT assay
In short: as §1, with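 “viability. U251 and NCI-H1299 were grown in DMEM, the other lines in RPMI 1640, each with 10% FBS, penicillin and streptomycin, at 37 °C in 5% CO2.” for “viability.”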

A549 [2] = assay: Induction of cytoplasmic vacuolization in human A549 cells

| Compound | IC50 (HepG2) [µM] | IC50 (A549 [1]) [µM] | IC50 (NCI-H1299) [µM] | IC50 (SMMC-7721) [µM] | IC50 (MCF7) [µM] | IC50 (U-251) [µM] | IC50 (SW-620) [µM] | IC50 (HT-29) [µM] | IC50 (KB) [µM] | Activity (A549 [2]) |
| --- | --- | --- | --- | --- | --- | --- | --- | --- | --- | --- |
| CC1(C)CCc2c(CCc3ccccc3)cc(O)cc2O1 | > 40 | > 40 | > 40 | > 40 | > 40 | > 40 | > 40 | > 40 | > 40 | Active |
| CC(C)=CCC[C@@]1(C)C=Cc2c(CCc3ccccc3)cc(O)cc2O1 | 35 | > 40 | > 40 | 24.8 | > 40 | 8.9 | 18.5 | > 40 | 28.1 | – |
| COC(=O)c1c(CCc2ccccc2)cc2c(c1O)CC(C(C)(C)O)O2 (racemic) | > 40 | > 40 | > 40 | > 40 | > 40 | > 40 | > 40 | > 40 | > 40 | – |
| COC(=O)c1c(CCc2ccccc2)cc(O)c2c1OC(C)(C)C(O)C2 (racemic) | > 40 | > 40 | > 40 | > 40 | > 40 | > 40 | > 40 | > 40 | > 40 | – |
| COc1cccc2c1C(=O)c1c(O)c3c(c(O)c1C2=O)C[C@@](O)(C(=O)CO)C[C@@H]3O[C@H]1C[C@H](N)[C@H](O)[C@H](C)O1 [DOXORUBICIN HYDROCHLORIDE] | – | – | 0.8 | 0.8 | – | 2.9 | 1.2 | 3.8 | 3.2 | – |
| CC1(C)[C@@H]2c3c(CCc4ccccc4)cc(O)cc3O[C@]3(C)CC[C@H]1[C@H]23 | 13.1 | 9.8 | 7.5 | 13.5 | 20 | 25.6 | 10.4 | > 10 | 16 | Active |
| CC1=CCc2c(O)cc(CCc3ccccc3O)cc2OC1 | 28.2 | 28.9 | > 40 | 40 | > 40 | 38.6 | > 40 | 24.3 | > 40 | Active |
| CC1=CC(=O)c2c(O)cc(CCc3ccccc3O)cc2OC1 | > 40 | > 40 | > 40 | > 40 | > 40 | > 40 | > 40 | > 40 | > 40 | – |
| COc1cc(CCc2ccccc2)c2c(c1)OC(C)(C)CC2 | > 40 | > 40 | > 40 | > 40 | > 40 | 26.1 | > 40 | > 40 | > 40 | – |
| CC(C)=CCCC(C)(O)CCc1c(O)cc(O)cc1CCc1ccccc1 (racemic) | > 40 | > 40 | > 40 | 38.7 | > 40 | 36.7 | > 40 | > 40 | 29.6 | – |
| C=C(C)C(O)Cc1c(O)cc(CCc2ccccc2)c(C(=O)OC)c1O (racemic) | 34.9 | 36.6 | > 40 | 9 | 37.9 | 8.7 | 22.2 | 29.6 | > 40 | – |
| COC(=O)c1c(CCc2ccccc2)cc2c(c1O)CC(O)C(C)(C)O2 (racemic) | > 40 | > 40 | > 40 | > 40 | > 40 | > 40 | > 40 | > 40 | > 40 | – |
| C=C(C)[C@H]1CC[C@@]2(C)Oc3cc(O)cc(CCc4ccccc4)c3[C@@H]1[C@H]2O | 31.6 | 28 | > 40 | 28.4 | 37 | 14.6 | 21.3 | 35.3 | 38 | – |
| C=C(C)[C@@H](O)CC/C(C)=C/Cc1c(O)cc(O)cc1CCc1ccccc1 | 22.2 | 25.5 | > 40 | 29.5 | 28.9 | > 40 | 19.7 | 29 | 17.2 | Active |
| CC(C)=CCC/C(C)=C/Cc1c(O)cc(O)cc1CCc1ccccc1 | 36 | > 40 | > 40 | 24.5 | > 40 | 9.3 | 25.6 | > 40 | 25.7 | – |
| CC1=CCc2c(O)cc(CCc3ccccc3)cc2OC1 | > 40 | > 40 | > 40 | > 40 | > 40 | > 40 | > 40 | > 40 | > 40 | – |
| CC(C)(O)[C@H]1CC[C@@]2(C)Oc3cc(O)cc(CCc4ccccc4)c3[C@@H]1[C@H]2O | > 40 | > 40 | > 40 | > 40 | > 40 | > 40 | > 40 | > 40 | > 40 | – |
| O=C1C=Cc2c(O)cc(CCc3ccccc3O)cc2OC1 | > 40 | > 40 | > 40 | 14.7 | 33.2 | 21.7 | 13.8 | > 40 | > 40 | – |
| C=C(CCC=C(C)C)[C@H](O)Cc1c(O)cc(O)cc1CCc1ccccc1 | 20.4 | 26 | > 40 | 15.8 | 18.7 | 9.1 | 15.2 | 19.8 | 16.8 | – |
| CC(C)=CCCC1(C)Oc2cc(O)cc(CCc3ccccc3)c2CC1O (racemic) | > 40 | > 40 | > 40 | > 40 | > 40 | > 40 | > 40 | > 40 | > 40 | – |
